{"source": "ChEMBL document CHEMBL5724801", "about": "“EUbOPEN Chemogenomics Library - Multiplex” (2024)", "key": {"[1]": {"test_system": "HEK-293T", "assay": "Multiplex assay against HEK293T", "format": "toxicity, cell-based", "settings": "human", "how_it_was_run": "(§1)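 Per cents of healthy-nucleus cells form the tubulin, mitochondrial-mass and membrane-permeability phenotype values. Live cells were stained at seeding with Hoechst33342, BioTracker Green Microtubule Cytoskeleton Dye, MitoTracker Red and Annexin V Alexa Fluor 680. After compound addition they were imaged on a CQ1 microscope at 37°C and 5% CO2, and CellPathfinder machine-learning gating split them into Hoechst high-intensity objects or normal cells, normal cells into healthy, pyknosed or fragmented nuclei, and pyknosed cells into mitotic or apoptotic.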"}, "[2]": {"test_system": "U2OS", "assay": "Multiplex assay against U2OS", "format": "toxicity, cell-based", "settings": "human", "how_it_was_run": "as §1"}, "[3]": {"settings": "24 h, 1 µM, compound concentration 1 uM"}, "[4]": {"settings": "24 h, 10 µM, compound concentration 10 uM"}, "[5]": {"settings": "48 h, 1 µM, compound concentration 1 uM"}, "[6]": {"settings": "48 h, 10 µM, compound concentration 10 uM"}, "[7]": {"settings": "12 h, 1 µM, compound concentration 1 uM"}, "[8]": {"settings": "12 h, 10 µM, compound concentration 10 uM"}}, "note": "Where “and” joins values, the source holds several entries; their conditions need not be identical. Equal values may be shown once.", "data": [{"smiles": "Cc1ccc(-c2c(C(=O)CF)n(CCCO)c3ncnc(N)c23)cc1", "values": [{"measurement": "Total Cell Count", "setting": "[1]; [3]", "result": "470 and 160"}, {"measurement": "Population Apoptotic (%)", "setting": "[1]; [4]", "result": "19.61% and 24.07%"}, {"measurement": "Population Fragmented Nuclei (%)", "setting": "[1]; [4]", "result": "2.25% and 2.94%"}, {"measurement": "Population Healthy Nuclei (%)", "setting": "[1]; [4]", "result": "74.77% and 33.53%"}, {"measurement": "Population Hoechst High Intensity Objects (%)", "setting": "[1]; [4]", "result": 0, "unit": "%"}, {"measurement": "Population Membrane Permeable-Phenotype (%)", "setting": "[1]; [4]", "result": "0.9% and 0%"}, {"measurement": "Population Mitotic Cells (%)", "setting": "[1]; [4]", "result": "80.39% and 75.93%"}, {"measurement": "Population Normal (%)", "setting": "[1]; [4]", "result": 100, "unit": "%"}, {"measurement": "Population Pyknosed Nuclei (%)", "setting": "[1]; [4]", "result": "22.97% and 63.53%"}, {"measurement": "Population Tubulin-Different-Phenotype (%)", "setting": "[1]; [4]", "result": "24.4% and 8.77%"}, {"measurement": "Total Cell Count", "setting": "[1]; [4]", "result": "444 and 170"}, {"measurement": "Population Fragmented Nuclei (%)", "setting": "[1]; [5]", "result": "1.92% and 2.58%"}, {"measurement": "Population Healthy Nuclei (%)", "setting": "[1]; [5]", "result": "88.16% and 57.22%"}, {"measurement": "Population Hoechst High Intensity Objects (%)", "setting": "[1]; [5]", "result": 0, "unit": "%"}, {"measurement": "Population Membrane Permeable-Phenotype (%)", "setting": "[1]; [5]", "result": "5.14% and 2.7%"}, {"measurement": "Population Mitochondria Different-Phenotype (%)", "setting": "[1]; [5]", "result": "13.34% and 21.62%"}, {"measurement": "Population Mitotic Cells (%)", "setting": "[1]; [5]", "result": "97.67% and 83.33%"}, {"measurement": "Population Normal (%)", "setting": "[1]; [5]", "result": 100, "unit": "%"}, {"measurement": "Population Apoptotic (%)", "setting": "[1]; [6]", "result": "7.29% and 16.44%"}, {"measurement": "Population Fragmented Nuclei (%)", "setting": "[1]; [6]", "result": "3.41% and 2.51%"}, {"measurement": "Population Healthy Nuclei (%)", "setting": "[1]; [6]", "result": "87.23% and 60.8%"}, {"measurement": "Population Hoechst High Intensity Objects (%)", "setting": "[1]; [6]", "result": 0, "unit": "%"}, {"measurement": "Population Membrane Permeable-Phenotype (%)", "setting": "[1]; [6]", "result": "3.58% and 0.83%"}, {"measurement": "Population Mitochondria Different-Phenotype (%)", "setting": "[1]; [6]", "result": "25.47% and 33.88%"}, {"measurement": "Population Mitotic Cells (%)", "setting": "[1]; [6]", "result": "92.71% and 83.56%"}, {"measurement": "Population Normal (%)", "setting": "[1]; [6]", "result": 100, "unit": "%"}, {"measurement": "Population Apoptotic (%)", "setting": "[2]; [7]", "result": "36.11% and 57.14%"}, {"measurement": "Population Fragmented Nuclei (%)", "setting": "[2]; [7]", "result": "2.07% and 1.92%"}, {"measurement": "Population Healthy Nuclei (%)", "setting": "[2]; [7]", "result": "88.63% and 84.62%"}, {"measurement": "Population Hoechst High Intensity Objects (%)", "setting": "[2]; [7]", "result": 0, "unit": "%"}, {"measurement": "Population Membrane Permeable-Phenotype (%)", "setting": "[2]; [7]", "result": "0.29% and 2.27%"}, {"measurement": "Population Mitochondria Different-Phenotype (%)", "setting": "[2]; [7]", "result": "0% and 2.27%"}, {"measurement": "Population Mitotic Cells (%)", "setting": "[2]; [7]", "result": "63.89% and 42.86%"}, {"measurement": "Population Normal (%)", "setting": "[2]; [7]", "result": 100, "unit": "%"}, {"measurement": "Population Pyknosed Nuclei (%)", "setting": "[2]; [7]", "result": "9.3% and 13.46%"}, {"measurement": "Population Tubulin-Different-Phenotype (%)", "setting": "[2]; [7]", "result": "0.29% and 0%"}, {"measurement": "Population Apoptotic (%)", "setting": "[2]; [8]", "result": "50% and 52.94%"}, {"measurement": "Population Fragmented Nuclei (%)", "setting": "[2]; [8]", "result": "1.91% and 5.78%"}, {"measurement": "Population Healthy Nuclei (%)", "setting": "[2]; [8]", "result": "88.83% and 84.39%"}, {"measurement": "Population Hoechst High Intensity Objects (%)", "setting": "[2]; [8]", "result": 0, "unit": "%"}, {"measurement": "Population Membrane Permeable-Phenotype (%)", "setting": "[2]; [8]", "result": "0.61% and 4.11%"}, {"measurement": "Population Mitochondria Different-Phenotype (%)", "setting": "[2]; [8]", "result": "0% and 3.42%"}, {"measurement": "Population Mitotic Cells (%)", "setting": "[2]; [8]", "result": "50% and 47.06%"}, {"measurement": "Population Normal (%)", "setting": "[2]; [8]", "result": 100, "unit": "%"}, {"measurement": "Population Pyknosed Nuclei (%)", "setting": "[2]; [8]", "result": "9.26% and 9.83%"}, {"measurement": "Population Tubulin-Different-Phenotype (%)", "setting": "[2]; [8]", "result": "0.61% and 0%"}, {"measurement": "Total Cell Count", "setting": "[2]; [8]", "result": "367 and 173"}, {"measurement": "Population Apoptotic (%)", "setting": "[2]; [3]", "result": "47.37% and 40%"}, {"measurement": "Population Fragmented Nuclei (%)", "setting": "[2]; [3]", "result": "1.55% and 4.48%"}, {"measurement": "Population Healthy Nuclei (%)", "setting": "[2]; [3]", "result": "91.09% and 84.33%"}, {"measurement": "Population Hoechst High Intensity Objects (%)", "setting": "[2]; [3]", "result": 0, "unit": "%"}, {"measurement": "Population Membrane Permeable-Phenotype (%)", "setting": "[2]; [3]", "result": "0.43% and 3.54%"}, {"measurement": "Population Mitochondria Different-Phenotype (%)", "setting": "[2]; [3]", "result": "0% and 2.65%"}, {"measurement": "Population Mitotic Cells (%)", "setting": "[2]; [3]", "result": "52.63% and 60%"}, {"measurement": "Population Normal (%)", "setting": "[2]; [3]", "result": 100, "unit": "%"}, {"measurement": "Population Pyknosed Nuclei (%)", "setting": "[2]; [3]", "result": "7.36% and 11.19%"}, {"measurement": "Population Tubulin-Different-Phenotype (%)", "setting": "[2]; [3]", "result": "0.21% and 0.88%"}, {"measurement": "Population Apoptotic (%)", "setting": "[2]; [4]", "result": "54.05% and 43.48%"}, {"measurement": "Population Fragmented Nuclei (%)", "setting": "[2]; [4]", "result": "2.71% and 3.7%"}, {"measurement": "Population Healthy Nuclei (%)", "setting": "[2]; [4]", "result": "89.58% and 86.83%"}, {"measurement": "Population Hoechst High Intensity Objects (%)", "setting": "[2]; [4]", "result": 0, "unit": "%"}, {"measurement": "Population Membrane Permeable-Phenotype (%)", "setting": "[2]; [4]", "result": "0.93% and 5.21%"}, {"measurement": "Population Mitochondria Different-Phenotype (%)", "setting": "[2]; [4]", "result": "0% and 4.27%"}, {"measurement": "Population Mitotic Cells (%)", "setting": "[2]; [4]", "result": "45.95% and 56.52%"}, {"measurement": "Population Normal (%)", "setting": "[2]; [4]", "result": 100, "unit": "%"}, {"measurement": "Population Pyknosed Nuclei (%)", "setting": "[2]; [4]", "result": "7.71% and 9.47%"}, {"measurement": "Population Tubulin-Different-Phenotype (%)", "setting": "[2]; [4]", "result": "1.4% and 0.47%"}, {"measurement": "Total Cell Count", "setting": "[2]; [4]", "result": "480 and 243"}, {"measurement": "Population Apoptotic (%)", "setting": "[2]; [5]", "result": "33.82% and 20%"}, {"measurement": "Population Fragmented Nuclei (%)", "setting": "[2]; [5]", "result": "3.18% and 5%"}, {"measurement": "Population Healthy Nuclei (%)", "setting": "[2]; [5]", "result": "89.85% and 81.36%"}, {"measurement": "Population Hoechst High Intensity Objects (%)", "setting": "[2]; [5]", "result": 0, "unit": "%"}, {"measurement": "Population Membrane Permeable-Phenotype (%)", "setting": "[2]; [5]", "result": "1.26% and 1.12%"}, {"measurement": "Population Mitochondria Different-Phenotype (%)", "setting": "[2]; [5]", "result": "0% and 2.23%"}, {"measurement": "Population Mitotic Cells (%)", "setting": "[2]; [5]", "result": "66.18% and 80%"}, {"measurement": "Population Normal (%)", "setting": "[2]; [5]", "result": 100, "unit": "%"}, {"measurement": "Population Pyknosed Nuclei (%)", "setting": "[2]; [5]", "result": "6.97% and 13.64%"}, {"measurement": "Population Tubulin-Different-Phenotype (%)", "setting": "[2]; [5]", "result": "0.34% and 0.56%"}, {"measurement": "Population Apoptotic (%)", "setting": "[2]; [6]", "result": "49.33% and 48.98%"}, {"measurement": "Population Fragmented Nuclei (%)", "setting": "[2]; [6]", "result": "2.94% and 2.66%"}, {"measurement": "Population Healthy Nuclei (%)", "setting": "[2]; [6]", "result": "89.18% and 85.47%"}, {"measurement": "Population Hoechst High Intensity Objects (%)", "setting": "[2]; [6]", "result": 0, "unit": "%"}, {"measurement": "Population Membrane Permeable-Phenotype (%)", "setting": "[2]; [6]", "result": "0.94% and 1.13%"}, {"measurement": "Population Mitochondria Different-Phenotype (%)", "setting": "[2]; [6]", "result": "0% and 1.42%"}, {"measurement": "Population Mitotic Cells (%)", "setting": "[2]; [6]", "result": "50.67% and 51.02%"}, {"measurement": "Population Normal (%)", "setting": "[2]; [6]", "result": 100, "unit": "%"}, {"measurement": "Population Pyknosed Nuclei (%)", "setting": "[2]; [6]", "result": "7.88% and 11.86%"}, {"measurement": "Population Tubulin-Different-Phenotype (%)", "setting": "[2]; [6]", "result": "1.06% and 0.57%"}, {"measurement": "Total Cell Count", "setting": "[2]; [6]", "result": "952 and 413"}]}]}
